Data: article PMC4094229 (European journal of medicinal chemistry, 2013)

Key:
[1] = test system: MCF-10A cells; experiment: MTT cell viability assay, normal breast MCF-10A; format: cell-based, human
[2] = test system: MDA-MB-231 cells; experiment: Cell cycle distribution; format: cell-based, human; conditions: 24 h
[3] = test system: MCF-7 cells; experiment: Cell cycle distribution; format: cell-based, human; conditions: 24 h
[4] = test system: human breast cancer cell lines (MCF-7 and MDA-MB-231); experiment: MTT assay, activity against cancer cells; format: cell-based; conditions: 72 h, up to 50 μM
Summary of the method: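 ATCC cells were used. MCF-7 was grown in DMEM with 10% FBS, insulin, pyruvate and NEAA; MDA-MB-231 in DMEM with 10% FBS, NEAA and L-glutamine. Cells were seeded at 3×10³/well and exposed 72 h to 0, 1, 5, 10, 25, 50 μM, with a DMSO vehicle. MTT (5 mg/mL stock) was added for 2–4 h at 37°C; formazan was dissolved in DMSO and read at A570. Viability = mean OD treated/DMSO control; IC50 from three separate experiments.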

[5] = test system: MCF-7 cells; experiment: MTT cell viability assay, MCF-7; format: cell-based; conditions: Homo sapiens, MCF7, 72 h, read-out: IC50 MCF-7, MTT, 72 h, 1-50 μM

Question: With `C=C1C(=O)O[C@H]2C[C@H](C)[C@@]34C[C@@]5(C(=O)O[C@H]6C[C@@H](C)[C@@H]7[C@@H](OC(C)=O)C[C@H](O)[C@@]7(C)C[C@@H]65)[C@@H](C(C)=C3C[C@H]12)[C@@H]4O` [Compound 1, Lineariifolianoid E] as the compound, how does the “toxicity to MCF-10A cells” value ([1]; normal breast cell line) read?
Answer: low toxicity

Question: What about the “effect on cell cycle progression” value ([2]; MDA-MB-231, 0, 1, 2.5 μM) of the same compound?
Answer: dose-dependent cell cycle arrest in both S and G2/M phase

Question: What about the “cell cycle arrest at 2.5 μM” value ([2]; MDA-MB-231, 2.5 μM) of the same compound?
Answer: significant increase in the number of cells in both S and G2/M phases

Question: And the “effect on cell cycle progression” value ([3]; MCF-7, 0, 1, 2.5 μM)?
Answer: dose-dependent cell cycle arrest in the G2/M phase

Question: What about the “cell cycle arrest at 2.5 μM” value ([3]; MCF-7, 2.5 μM) of the same compound?
Answer: a majority of the MCF-7 cells were arrested in the G2/M phase

Question: `C=C1C(=O)O[C@H]2C[C@H](C)[C@H]3[C@@H](O)C[C@@](C)(O)[C@@]34O[C@H]4[C@H]12` [Compound 6, 5α,6α-epoxy-2α,4α-dihydroxy-1β-guai-11(13)-en-12,8α-olide] was tested. Which “activity against cancer cells” value [4] did it give?
Answer: did not show visible activity

Question: For `C=C1C(=O)O[C@@H]2CC(C)=C3[C@@H](OC(C)=O)C[C@@](C)(O)[C@@H]3[C@@H](O)[C@H]12` [Compound 7, 6α-hydroxyinuchinenolide B], which “activity against cancer cells” value [4] is on record?
Answer: did not show visible activity

Question: For `CC(=O)O[C@H]1C=C(CCO)[C@@H](C)C[C@H]2OC(=O)[C@@H](C)[C@@H]12` [Compound 9, 6β-acetoxysundiversifolide], which “activity against cancer cells” value [4] is on record?
Answer: did not exhibit any noticeable activity

Question: Which “activity against cancer cells” value [4] does the source give for `C=C1C(=O)O[C@@H]2CC(C)=C3[C@@H](C[C@H]12)[C@](C)(O)C[C@@H]3O` [Compound 10, deacetylinuchinenolide B] here?
Answer: did not show visible activity

Question: Which “activity against cancer cells” value [4] does the source give for `C[C@@H]1C2=C[C@H]3[C@@H](C[C@@]2(C)CC[C@@H]1O)OC(=O)[C@@H]3C` [Compound 15, 3β-hydroxy-11α,13-dihydroalantolactone] here?
Answer: did not exhibit any noticeable activity

Question: `COc1cccc2c1C(=O)c1c(O)c3c(c(O)c1C2=O)C[C@@](O)(C(=O)CO)C[C@@H]3O[C@H]1C[C@H](N)[C@H](O)[C@H](C)O1` [Doxorubicin] was tested. Which IC50 [5] did it give?
Answer: 700 ± 60 nM

Question: `CC(=O)O[C@H]1C(=O)[C@@]2(C)[C@H]([C@H](OC(=O)c3ccccc3)[C@]3(O)C[C@H](OC(=O)[C@H](O)[C@@H](NC(=O)c4ccccc4)c4ccccc4)C(C)=C1C3(C)C)[C@]1(OC(C)=O)CO[C@@H]1C[C@@H]2O` [Paclitaxel, reference compound] was tested. Which IC50 ([1]; Homo sapiens, MCF-10A, 72 h, read-out: IC50 MCF-10A) did it give?
Answer: 427 ± 55.4 nM
